Assay results from different studies.
Compare with care: the assays were run in different laboratories.
EGFR: Epidermal growth factor receptor (EGFR, Homo sapiens, UniProt P00533)
EGFR T790M: Epidermal growth factor receptor (EGFR, Homo sapiens, UniProt P00533, T790M)
EGFR G719S: Epidermal growth factor receptor (EGFR, Homo sapiens, UniProt P00533, G719S)
EGFR del752-759: Epidermal growth factor receptor (EGFR, Homo sapiens, UniProt P00533, del752-759)
EGFR del746-750: Epidermal growth factor receptor (EGFR, Homo sapiens, UniProt P00533, del746-750)
EGFR L858R: Epidermal growth factor receptor (EGFR, Homo sapiens, UniProt P00533, L858R)
EGFR del747-750/T751S: Epidermal growth factor receptor (EGFR, Homo sapiens, UniProt P00533, del747-750/T751S)

`c1cncc(-c2cccc(Nc3nccc(NC4CCCCC4)n3)c2)c1` gave a remaining binding of 56% (EGFR; binding; competition with immobilised ligand; 10 µM).
The remaining binding of `O=C(NCCCN1CCOCC1)c1ccc(Nc2ncc(Cl)c(-c3ccc(Cl)s3)n2)cc1` is reported as 89% (EGFR; binding; competition with immobilised ligand; 1 µM).
For `CO[C@@H](C)c1c(Nc2ccc([C@H](N(C)C(=O)C3CCS(=O)(=O)CC3)C(F)(F)F)cc2)cnc2cc(Cl)nn12`, the remaining binding was 90% (EGFR T790M; cell-free assay; competition with immobilised ligand; 1 µM).
The remaining binding of `O=C(c1ccc(Nc2ncc(Cl)c(-c3ccc(Cl)s3)n2)cc1)N1CCC(N2CCCC2)CC1` is reported as 96% (EGFR G719S; binding; competition with immobilised ligand; 1 µM).
`O=C(NCC1CCOCC1)c1n[nH]cc1NC(=O)c1c(F)cccc1F` has a remaining binding of 100% (EGFR del752-759; binding; competition with immobilised ligand; 1 µM).
`COc1cnc(Nc2cccc(S(N)(=O)=O)c2)nc1N1CCN(c2ccccc2)C(=O)C1` has a remaining binding of 96% (EGFR del746-750; binding; competition with immobilised ligand; 1 µM).
`CN(c1nccc(-c2cnn3ncccc23)n1)C1CC1` gave a remaining binding of 100% (EGFR T790M; binding; 1 µM).
The remaining binding of `O=C(NC[C@@H]1[C@H]2CN(C(=O)OCc3cc(C(F)(F)F)cc(C(F)(F)F)c3)C[C@@H]12)c1ccc2[nH]nnc2c1` is reported as 80% (Epidermal growth factor receptor (EGFR, Homo sapiens, UniProt P00533, L858R/T790M); cell-free assay; competition with immobilised ligand; 1 µM).
With `COc1ccnn2ncc(-c3ccnc(N(C)C)n3)c12` the remaining binding was 96% (EGFR G719S; binding; 1 µM).
The remaining binding of `Cc1cnc(Nc2ccc(C(=O)N3CCC(N4CCCC4)CC3)cc2)nc1-c1cc2ccccc2s1` is reported as 100% (EGFR del746-750; binding; competition with immobilised ligand; 1 µM).
`N[C@H]1CCN(c2nccc(-c3cnn4ncccc34)n2)C1` gave a remaining binding of 79% (EGFR T790M; binding; 1 µM).
`Nc1ncc2c(n1)-c1c([nH]c3ccc(C#CC4CC4)cc13)CCCC2` has a remaining binding of 100% (EGFR L858R; binding; competition with immobilised ligand; 1 µM).
`O=C(c1ccc(Nc2nccc(-c3cc4ccccc4s3)n2)cc1)N1CCC(N2CCCC2)CC1` has a remaining binding of 100% (Epidermal growth factor receptor (EGFR, Homo sapiens, UniProt P00533, A750P/del747-749); binding; competition with immobilised ligand; 1 µM).
`COc1ccc2c(c1)O[C@H](c1ccc(OC)c(OC)c1)C[C@@H]2NC(=O)C1(c2ccc3c(c2)OC(F)(F)O3)CC1` gave a remaining binding of 99% (EGFR G719S; cell-free assay; competition with immobilised ligand; 1 µM).
`CC1CCCN1c1nccc(-c2cnn3ncccc23)n1` (centres unmarked) gave a remaining binding of 100% (EGFR L858R; binding; 1 µM).
`Nc1cnc(N2CCc3cc(S(=O)(=O)Nc4c(F)cc(Cl)cc4F)cc(N4CCCC4=O)c32)nc1` gave a remaining binding of 85% (EGFR L858R; cell-free assay; competition with immobilised ligand; 1 µM).
`C[C@@H]1CCN(c2nccc(-c3cnn4ncccc34)n2)C1` has a remaining binding of 79% (EGFR T790M; binding; 1 µM).
For `Cc1c(C(=O)O)cc(-c2ccc(C3CCNCC3)cc2)c2ccc(-c3ccc(C(F)(F)F)cc3)cc12`, the remaining binding was 100% (EGFR del747-750/T751S; cell-free assay; competition with immobilised ligand; 1 µM).
`O=C(NCCCN1CCOCC1)c1ccc(Nc2nccc(-c3cc4ccccc4s3)n2)cc1` has a remaining binding of 100% (EGFR del747-750/T751S; binding; competition with immobilised ligand; 1 µM).
`F[C@@H]1CCN(c2nccc(-c3cnn4ncccc34)n2)C1` gave a remaining binding of 66% (EGFR del746-750; binding; 1 µM).
`CN(c1ccnc(CNc2nc(Nc3ccc4c(c3)CC(=O)N4)ncc2C(F)(F)F)n1)S(C)(=O)=O` gave a remaining binding of 76% (EGFR del752-759; cell-free assay; competition with immobilised ligand; 1 µM).
`Cc1cnn2ncc(-c3ccnc(N(C)C)n3)c2c1` has a remaining binding of 100% (EGFR G719S; binding; 1 µM).
`Cc1cc(C)c(-n2ccn3nc(-c4cccnc4)cc23)cc1NC(=O)c1cc(C#N)cc(S(F)(F)(F)(F)F)c1` has a remaining binding of 91.1% (Epidermal growth factor receptor (EGFR, Homo sapiens, UniProt P00533, L861Q); cell-free assay; competition with immobilised ligand; 0.1 µM).
